From PMC9546099 (British Journal of Clinical Pharmacology, 2022)
Values joined by “and” are separate entries in the source; they are usually repeats but may differ in a detail not shown here. Identical values can stand only once. Counter-ions that a name gives are not always drawn. Like-named read-outs stand apart in the source and are kept apart here. Blank lines part the entries; values can stand above or below the compound they belong to.

Key:
[1] = type: in vivo, human; conditions: for Tlag / Tmax: median (minimum - maximum); for Tmax: t max
How it was run: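 Plasma was precipitated with acetonitrile plus internal standards, vortexed and centrifuged. Supernatant was diluted with water for validated LC-MS/MS of parent and metabolites, with quantification limit 10 ng/mL and calibration curves and QC samples in every batch. Noncompartmental analysis per subject gave geometric mean (%CV) parameters, with tmax as median (min–max).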

COMT = conditions: cited from earlier work; for IC50: read-out: IC50 against COMT
[2] = Metabolite profiling in plasma AUC pool by LC-AMS; type: in vivo, human; conditions: average, AMS radiodetection
How it was run: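 A per-subject plasma AUC pool (Hamilton method) covered at least the last quantifiable time point. Plasma (5 g) was precipitated twice with acetonitrile, evaporated and resuspended in DMSO:acetonitrile:water 20:20:60. LC fractions were measured by AMS, with carbon content in duplicate. Peaks were assigned against spiked synthetic standards (UV 250 nm). Extraction recovery compared pool versus supernatant and reconstituted-extract radioactivity.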

[3] = cited from earlier work
[4] = Metabolite profiling in urine and faeces by LC-MS and off-line radiodetection; type: in vivo, human
How it was run: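 Urine was pooled per subject to ≥80% of recovered radioactivity and concentrated. Faeces were pooled to >90% of excreted radioactivity, plus cross-subject 48-72 h and 96-120 h pools; these were acetonitrile-extracted, dried and reconstituted in acetonitrile:water 20:80. Analysis used accurate-mass LC-MS (± switching, 70 000 resolution, 100-800 amu; HCD MS/MS 17 500) with off-line radiodetection, reported as % administered radioactivity.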

[5] = rat; cited from earlier work
[6] = cited from earlier work; remark: listed apart in the source
[7] = cited from earlier work; remark: listed apart in the source
[8] = nonhuman primate [NHP]; cited from earlier work
[9] = male, human, plasma, oral, 100 mg

SMILES: Cc1nc(Cl)c(-c2noc(-c3cc(O)c(O)c([N+](=O)[O-])c3)n2)c(C)c1Cl [BIA 9‐1079, 5-(3-(2,5-dichloro-4,6-dimethylpyridin-3-yl)-1,2,4-oxadiazol-5-yl)-3-nitrobenzene-1,2-diol]
plasma concentration ([1]; below the limit of quantification in almost all time points): < 10 ng/mL | IC50 (COMT): 128 nM

SMILES: COc1c(O)cc(-c2nc(-c3c(C)c(Cl)c(C)[n+]([O-])c3Cl)no2)cc1[N+](=O)[O-] [BIA 9‐1104, 2,5-dichloro-3-(5-(3-hydroxy-4-methoxy-5-nitrophenyl)-1,2,4-oxadiazol-3-yl)-4,6-dimethylpyridine 1-oxide]
% of total circulating radioactivity [2]: 6.59% | IC50 (COMT): 429 nM

SMILES: COc1c(OS(=O)(=O)O)cc(-c2nc(-c3c(C)c(Cl)c(C)[n+]([O-])c3Cl)no2)cc1[N+](=O)[O-].c1ccncc1 [BIA 9‐4584, pyridin-1-ium 5-(3-(2,5-dichloro-4,6-dimethyl-1-oxidopyridin-3-yl)-1,2,4-oxadiazol-5-yl)-2-methoxy-3-nitrophenyl sulfate]
% of total circulating radioactivity [2]: 2.30%

SMILES: COc1c(O)cc(-c2nc(-c3c(C)c(Cl)c(C)[n+]([O-])c3SC[C@H](N)C(=O)O)no2)cc1[N+](=O)[O-].Cl [BIA 9‐5049, (R)-2-((2-amino-2-carboxyethyl)thio)-5-chloro-3-(5-(3-hydroxy-4-methoxy-5-nitrophenyl)-1,2,4-oxadiazol-3-yl)-4,6-dimethylpyridine 1-oxide hydrochloride]
% of total circulating radioactivity [2]: 3.72%

SMILES: Cc1c(Cl)c(C)[n+]([O-])c(Cl)c1-c1noc(-c2cc(O)c(O)c([N+](=O)[O-])c2)n1 [opicapone, 2,5‐dichloro‐3‐(5‐[3,4‐dihydroxy‐5‐nitrophenyl]‐1,2,4‐oxadiazol‐3‐yl)‐4,6‐dimethylpyridine 1‐oxide, reference compound]
AUC(0-inf) [1, 9]: 1890 ng·h/mL | AUC(0-t) [1, 9]: 1830 ng·h/mL | Cmax [1, 9]: 600 ng/mL | half-life [1, 9]: 1 h | Tmax [1, 9]: 2 h | Tlag ([1]; plasma): 0.250 (0.250‐0.500) h | % of total circulating radioactivity [2]: 12.1% | fraction of the dose recovered in faeces [5]: more than 70% | % of the administered radioactivity excreted in faeces ([4]; average, pooled faeces): 22.32% | unchanged parent observed in urine ([4]; in vivo): Only trace amounts | cytotoxicity [6]: not to induce cytotoxicity | dose proportionality of the pharmacokinetic profile [7]: dose‐proportional up to 1200 mg | fraction of the dose recovered in faeces [8]: more than 70%

Further lines, with some results ahead:

% of total circulating radioactivity [2]: 2.96%
SMILES: COc1cc(-c2nc(-c3c(C)c(Cl)c(C)[n+]([O-])c3Cl)no2)cc([N+](=O)[O-])c1O [BIA 9‐1100, 2,5-dichloro-3-(5-(4-hydroxy-3-methoxy-5-nitrophenyl)-1,2,4-oxadiazol-3-yl)-4,6-dimethylpyridine 1-oxide]

% of total circulating radioactivity [2]: 0.39%
SMILES: COc1cc(-c2nc(-c3c(C)c(Cl)c(C)[n+]([O-])c3Cl)no2)cc([N+](=O)[O-])c1O [BIA 9‐1101, 2,5-dichloro-3-(5-(4-hydroxy-3-methoxy-5-nitrophenyl)-1,2,4-oxadiazol-3-yl)-4,6 dimethylpyridine 1-oxide]

AUCt ([1]; plasma, geometric mean (% CV)): 8120 (75.7) ng.h/ml | C max ([1]; plasma, geometric mean (% CV)): 115(48.7) ng/ml | Tlag ([1]; plasma): 1.05 (1.00‐2.00) h | % of total circulating radioactivity [2]: 58.6%
SMILES: Cc1c(Cl)c(C)[n+]([O-])c(Cl)c1-c1noc(-c2cc(OS(=O)(=O)O)c(O)c([N+](=O)[O-])c2)n1 [BIA 9‐1103, 5-(3-(2,5-dichloro-4,6-dimethyl-1-oxidopyridin-3-yl)-1,2,4-oxadiazol-5-yl)-2-hydroxy-3-nitrophenyl sulfate]
binding to plasma proteins [3]: more than 98% | pharmacological activity on COMT (COMT): pharmacologically inactive on COMT | pharmacological activity on COMT (COMT; listed as 3‐O‐sulfate‐opicapone): pharmacologically inactive

AUC(0-t) [1, 9]: 75 ng·h/mL | Cmax [1, 9]: 33.6 ng/mL | Tmax [1, 9]: 2 h | Tlag ([1]; plasma): 0.75 (0.500‐2.00) h | % of the administered radioactivity in urine ([4]; average, pooled urine): 1.72% and < 2%
SMILES: Cc1c(Cl)c(C)[n+]([O-])c(Cl)c1-c1noc(-c2cc(O[C@@H]3O[C@H](C(=O)O)[C@@H](O)[C@H](O)[C@H]3O)c(O)c([N+](=O)[O-])c2)n1 [BIA 9‐1106, 3-(5-(3-((2S,3R,4S,5S,6S)-6-carboxy-3,4,5-trihydroxytetrahydro-2H-pyran-2-yloxy)-4-hydroxy-5-nitrophenyl)-1,2,4-oxadiazol-3-yl)-2,5-dichloro-4,6-dimethylpyridine 1-oxide]
